Test results reported in ChEMBL document CHEMBL4334452, “Monosaccharide Analogues of Anticancer Peptide R-Lycosin-I: Role of Monosaccharide Conjugation in Complexation and the Potential of Lung Cancer Targeting and Therapy” (J Med Chem, 2019).
Activity calls are given as the source filed them. The rule behind the calls is not given here. *1 amine or outer side, *2 acyl side, *3 side chain or, on linkers, in order; H or OH if unused. Where a SMILES comes first, the peptide text is derived from it. The star is where a group is joined. NH(CH2)3O(βDGlc) = OC[C@H]1O[C@@H](OCCCN*)[C@H](O)[C@@H](O)[C@@H]1O; Glutaryl = O=C(CCCC(=O)[*:2])[*:1]

Tests used:
[1] = Toxicity in Balb/c nu/nu mouse xenografted with human A549 cells expressing luciferase gene assessed as change in body weight at 3 mg/kg administered intratumorally every 3 days for four times measured on day 12; assay type: organism-based; conditions: in vivo, other, 72 h
In short: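 Male BALB/c nu/nu mice, 4–6 weeks old, carrying subcutaneous A549-luciferase tumours (right back, cells in sterile PBS), dosed at a tumour size of 100–200 mm³; five per group, PBS controls. Two regimens: 9 mg/kg i.p. (200 µL) every other day ×7, ended day 14; or 3 mg/kg intratumoral (100 µL) every 3 days ×4, ended day 12. Body weight was monitored throughout.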

A549 [2] = assay: Induction of apoptosis in human A549 cells assessed as viable cells at 8 uM measured after 4 hrs by Annexin V-FITC/propidium iodide staining-based flow cytometry (reference value: 95.4%); assay type: functional; conditions: A549, 4 h, read-out: Activity
In short: (§1)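 A549 cells grown 24 h, trypsinized, then resuspended in medium with 8 µM peptide for 4 h at 37 °C. Cells washed with cold PBS, stained with Annexin V-FITC/PI, and analysed by flow cytometry.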

A549 [3] = assay: Antitumor activity against human A549 cells expressing luciferase gene xenografted in Balb/c nu/nu mouse assessed as reduction in tumor volume at 3 mg/kg administered intratumorally every 3 days for four times measured on day 12 by bioluminescent imaging analysis; assay type: functional, organism-based
In short: (§2)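 Male BALB/c nu/nu mice, 4-6 weeks old, with subcutaneous A549-luciferase xenografts. Treatment began when tumors reached 100-200 mm³, five per group. Peptide was injected intratumorally at 3 mg/kg in 100 µL every 3 days for 4 doses; 100 µL PBS was the control. Bioluminescent imaging on day 12, with tumor size and body weight monitored.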

A549 [4] = assay: Antitumor activity against human A549 cells expressing luciferase gene xenografted in Balb/c nu/nu mouse assessed as tumor growth inhibition at 3 mg/kg administered intratumorally every 3 days for four times measured on day 12 by bioluminescent imaging analysis; assay type: functional, organism-based; in short: as §2
A549 [5] = assay: Potency index, ratio of compound effect to R-lycosin-I effect for antitumor activity against human A549 cells expressing luciferase gene xenografted in Balb/c nu/nu mouse at 3 mg/kg administered intratumorally; assay type: functional
[6] = target: T1, Solute carrier family 2, facilitated glucose transporter member 1 (Homo sapiens) (UniProt P11166); assay: Binding affinity to GLUT1 in human A549 cells assessed as cytotoxicity by measuring reduction in cell viability at 15 uM by trypan blue staining-based assay
T1 sequence (whole entry): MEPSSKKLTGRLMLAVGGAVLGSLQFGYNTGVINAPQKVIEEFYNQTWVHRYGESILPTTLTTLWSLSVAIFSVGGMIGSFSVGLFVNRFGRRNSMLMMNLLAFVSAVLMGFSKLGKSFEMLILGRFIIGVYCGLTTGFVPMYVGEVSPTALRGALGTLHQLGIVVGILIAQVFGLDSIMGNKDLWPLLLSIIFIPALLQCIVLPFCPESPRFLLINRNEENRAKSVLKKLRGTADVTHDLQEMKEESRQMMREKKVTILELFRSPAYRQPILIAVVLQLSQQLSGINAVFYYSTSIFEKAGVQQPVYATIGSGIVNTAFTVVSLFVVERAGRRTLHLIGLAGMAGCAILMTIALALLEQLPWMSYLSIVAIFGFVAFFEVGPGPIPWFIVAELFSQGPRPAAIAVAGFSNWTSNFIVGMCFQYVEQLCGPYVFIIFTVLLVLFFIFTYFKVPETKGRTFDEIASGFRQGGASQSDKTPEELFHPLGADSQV
In short: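 A549 cells stained with trypan blue after peptide treatment at 15 µM. Dead cells appear blue and live cells unstained; live cells were counted.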

A549 [7] = assay: Induction of apoptosis in human A549 cells assessed as early apoptotic cells at 8 uM measured after 4 hrs by Annexin V-FITC/propidium iodide staining-based flow cytometry (reference value: 0.39%); assay type: functional; in short: as §1
[8] = target: T1, Solute carrier family 2, facilitated glucose transporter member 1 (Homo sapiens); assay: Binding affinity to GLUT1 in human A549 cells assessed as cytotoxicity by measuring LDH release at 12.5 uM measured after 2 hrs relative to control; assay type: cell-based
In short: (§3)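 A549 cells at 2×10^3/well, allowed to adhere overnight, then exposed to peptide over a concentration series for 2 h. LDH release measured with a kit, absorbance at 490 nm. 1% Triton X-100 taken as 100% release; n=3.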

[9] = Drug uptake in spleen of Balb/c nu/nu mouse xenografted with human A549 cells expressing luciferase gene at 3 mg/kg administered intratumorally measured after 6 hrs by fluorescence assay; assay type: ADME, organism-based; conditions: in vivo, other
A549 [10] = assay: Induction of mitochondrial membrane disruption in human A549 cells assessed as increase in cytochrome C level in cytoplasm at 15 uM measured after 24 hrs by immunofluorescence assay; assay type: functional, cell-based
In short: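 A549 cells given 15 µM peptide for 24 h, permeabilized 2 min with 0.5% Triton X-100 and blocked 30 min in 10% sheep serum/PBS. Anti-CytC (1:100) applied 2 h at RT, then fluorescent goat anti-mouse secondary (1:200) for 1 h. Confocal imaging; untreated cells served as control.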

[11] = Drug uptake in tumor of Balb/c nu/nu mouse xenografted with human A549 cells expressing luciferase gene at 9 mg/kg, ip measured after 6 hrs by fluorescence assay; assay type: ADME, organism-based, Neoplasm; conditions: in vivo
A549 [12] = assay: Cytotoxicity against GLUT1 knockout out human A549 cells assessed as reduction in cell viability measured after 24 hrs by CCK8 assay; assay type: functional, cell-based; conditions: A549, 24 h
In short: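 A549 cells with GLUT1 knocked down by RNAi oligos, about 50% knockdown versus control oligos. Cells treated with a concentration series, read by 24-h serum-free CCK-8 viability, and an IC50 derived from the dose-response curve.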

[13] = Drug uptake in heart of Balb/c nu/nu mouse xenografted with human A549 cells expressing luciferase gene at 3 mg/kg administered intratumorally measured after 6 hrs by fluorescence assay; assay type: ADME, organism-based; conditions: in vivo, other
[14] = target: T1, Solute carrier family 2, facilitated glucose transporter member 1 (Homo sapiens); assay: Binding affinity to GLUT1 in human A549 cells assessed as cytotoxicity by measuring increase in LDH release at 25 uM measured after 2 hrs; assay type: cell-based; in short: as §3
[15] = target: T1, Solute carrier family 2, facilitated glucose transporter member 1 (Homo sapiens); assay: Binding affinity to GLUT1 in 3D spheroids of human A549 cells assessed as cytotoxicity by measuring reduction in cell viability at 30 uM treated every 2 days for 6 days by CCK8 assay; assay type: cell-based
In short: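 A549 3D spheroids, one per well, in 10% medium with peptide at 30 µM final. Dosed at day 0, then re-added at days 2 and 4, for 6 days total. Spheroids washed thrice, then imaged and sized at days 0, 3 and 6. Viability read by CCK-8.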

[16] = Drug uptake in liver of Balb/c nu/nu mouse xenografted with human A549 cells expressing luciferase gene at 3 mg/kg administered intratumorally measured after 6 hrs by fluorescence assay; assay type: ADME, organism-based; conditions: in vivo, other
A549 [17] = assay: Induction of morphological changes in human A549 cells assessed as disruption of cell membrane at 15 uM measured after 24 hrs by scanning electron microscopic analysis; assay type: functional, cell-based
In short: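 A549 cells pre-seeded on mica sheets for 24 h at 37°C, then exposed to 15 μM peptide for 24 h at 37°C. Cells were PBS-washed twice, fixed in 4% paraformaldehyde for 15 min, dehydrated through graded ethanol and imaged by SEM at 15 kV. Untreated cells served as control.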

Row | Drug uptake [9] | Drug uptake [11] | Drug uptake [13] | Drug uptake [16] | SMILES | Activity [1] | viability at 8 µM (A549 [2]) | Activity (A549 [3]) | TGI (A549 [4]) | Ratio (A549 [5]) | Activity [6] | Activity (A549 [7]) | Activity [8] | Activity (A549 [10]) | IC50 (A549 [12]) | Activity [14] | Activity [15] | Activity (A549 [17])
1 | Active | Active | Active | Active | CC[C@H](C)[C@H](NC(=O)[C@H](Cc1ccccc1)NC(=O)[C@H](CCCNC(=N)N)NC(=O)[C@H](C)NC(=O)[C@@H](NC(=O)[C@H](CO)NC(=O)[C@H](CCCNC(=N)N)NC(=O)[C@H](CCSC)NC(=O)[C@H](C)NC(=O)[C@H](CCCNC(=N)N)NC(=O)[C@H](Cc1ccccc1)NC(=O)[C@H](Cc1c[nH]c2ccccc12)NC(=O)CNC(=O)[C@H](CCCNC(=N)N)NC(=O)CCCC(=O)NCCCO[C@@H]1O[C@H](CO)[C@@H](O)[C@H](O)[C@H]1O)[C@@H](C)CC)C(=O)N[C@@H](C)C(=O)N[C@@H](CCCNC(=N)N)C(=O)N[C@@H](CCC(=O)O)C(=O)N[C@@H](CCCNC(=N)N)C(=O)N[C@@H](CC(C)C)C(=O)N[C@@H](CCCNC(=N)N)C(=O)N[C@@H](CCC(=O)O)C(=O)N[C@@H](Cc1cnc[nH]1)C(=O)N[C@@H](CC(C)C)C(=O)O ({NH(CH2)3O(βDGlc)-Glutaryl}-RGWFRAMRSIARFIARERLREHL-OH) | Non-Toxic | 59.8% | Active | Active | 1.6 | Active | 1.1% | > 30% | Active | 13.4 µM | Active | Active | Active
2 | Active | – | Active | Active | CC[C@H](C)[C@H](NC(=O)[C@H](Cc1ccccc1)NC(=O)[C@H](CCCNC(=N)N)NC(=O)[C@H](C)NC(=O)[C@@H](NC(=O)[C@H](CO)NC(=O)[C@H](CCCNC(=N)N)NC(=O)[C@H](CCSC)NC(=O)[C@H](C)NC(=O)[C@H](CCCNC(=N)N)NC(=O)[C@H](Cc1ccccc1)NC(=O)[C@H](Cc1c[nH]c2ccccc12)NC(=O)CNC(=O)[C@@H](N)CCCNC(=N)N)[C@@H](C)CC)C(=O)N[C@@H](C)C(=O)N[C@@H](CCCNC(=N)N)C(=O)N[C@@H](CCC(=O)O)C(=O)N[C@@H](CCCNC(=N)N)C(=O)N[C@@H](CC(C)C)C(=O)N[C@@H](CCCNC(=N)N)C(=O)N[C@@H](CCC(=O)O)C(=O)N[C@@H](Cc1cnc[nH]1)C(=O)N[C@@H](CC(C)C)C(=O)O (H-RGWFRAMRSIARFIARERLREHL-OH) | Non-Toxic | 88.8% | Active | Active | – | Active | 0.63% | > 30% | Active | – | Active | Active | Active
